ChEMBL document CHEMBL4346740, “Development of novel lithocholic acid derivatives as vitamin D receptor agonists” (Bioorg Med Chem, 2019)
Calls of active or inactive are those of the source. The calls are words filed in the database; no cut-off is given here.

Assays:
[1] = target: T1, Vitamin D3 receptor (Homo sapiens) (UniProt P11473); assay: Transactivation of VDR in human […] cell assessed as cell differentiation at 10^-7 to 10^-5 M measured after 4 days by NBT dye-based assay
T1 sequence (whole entry): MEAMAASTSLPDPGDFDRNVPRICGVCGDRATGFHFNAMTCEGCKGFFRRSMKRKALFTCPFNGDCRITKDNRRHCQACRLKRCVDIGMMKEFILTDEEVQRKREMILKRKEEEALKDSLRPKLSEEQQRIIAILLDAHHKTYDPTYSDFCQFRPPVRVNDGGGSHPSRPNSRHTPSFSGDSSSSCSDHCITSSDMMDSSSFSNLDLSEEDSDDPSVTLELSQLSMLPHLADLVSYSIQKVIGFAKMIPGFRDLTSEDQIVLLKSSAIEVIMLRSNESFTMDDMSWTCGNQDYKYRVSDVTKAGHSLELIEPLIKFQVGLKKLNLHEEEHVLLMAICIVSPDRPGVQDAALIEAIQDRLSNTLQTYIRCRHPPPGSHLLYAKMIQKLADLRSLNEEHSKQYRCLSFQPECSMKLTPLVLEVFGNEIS
Procedure, shortened: (§1)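 HL-60 cells grown in RPMI-1640 with 5% FBS, diluted to 8.0 × 10^4 cells/mL. Compound added from ethanol solution; ethanol-only control; 1α,25(OH)2D3 run alongside each time. Incubated 4 days at 37 °C, 5% CO2. Cells then exposed 20 min at 37 °C to 0.2% NBT with TPA (200 ng/mL) in PBS. Formazan-positive percentage scored in at least 200 cells.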

[2] = target: T2, Vitamin D3 receptor (Bos taurus) (UniProt Q28037); assay: Displacement of [3H]1alpha,25(OH)2D3 from bovine thymus VDR incubated for 19 hrs by radioactivity based competitive binding assay
T2 sequence (whole entry): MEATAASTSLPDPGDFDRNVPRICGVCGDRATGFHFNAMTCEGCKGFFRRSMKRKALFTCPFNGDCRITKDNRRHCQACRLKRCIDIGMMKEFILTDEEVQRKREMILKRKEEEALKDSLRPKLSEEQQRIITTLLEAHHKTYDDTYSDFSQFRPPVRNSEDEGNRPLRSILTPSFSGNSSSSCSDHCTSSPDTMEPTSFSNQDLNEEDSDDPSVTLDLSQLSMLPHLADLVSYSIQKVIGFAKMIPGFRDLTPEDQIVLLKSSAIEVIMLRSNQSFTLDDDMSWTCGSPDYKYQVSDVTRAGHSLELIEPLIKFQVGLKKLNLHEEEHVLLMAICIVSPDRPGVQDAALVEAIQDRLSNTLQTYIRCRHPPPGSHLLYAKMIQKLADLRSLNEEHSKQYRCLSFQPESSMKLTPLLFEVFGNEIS
Procedure, shortened: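 Bovine thymus VDR in 0.05 M phosphate buffer (pH 7.4) with 0.3 M KCl and 5 mM DTT. Incubated 19 h at 4 °C with 0.072 nM [3H]1α,25(OH)2D3 plus graded amounts of analog or vehicle. Bound and free ligand separated on dextran-coated charcoal (20 min, 4 °C), then centrifuged at 1000g. Supernatant radioactivity counted; run in duplicate.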

[3] = target: T1, Vitamin D3 receptor (Homo sapiens); assay: Transactivation of human VDR expressed in COS-7 cells transfected with mouse […] for 24 hrs by luciferase based reporter gene assay; type: cell-based
Procedure, shortened: (§2)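 COS-7 cells in DMEM with 5% FCS, lipofected at 24 h with SPPx3-TK-LUC (three mouse osteopontin VDRE copies), pCMX-hVDR and pRL-CMV. After 4 h, switched to DMEM with 1% FCS. Next day, compound, 1α,25(OH)2D3 or ethanol vehicle added for 24 h. Lysate luciferase normalized to sea pansy internal control; triplicate.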

[4] = target: T1, Vitamin D3 receptor (Homo sapiens); assay: Transactivation of VDR in human […] cell assessed as cell differentiation at 10^-5 M measured after 4 days by NBT dye-based assay; procedure, shortened: as §1
[5] = target: T1, Vitamin D3 receptor (Homo sapiens); assay: Transactivation of human VDR expressed in COS-7 cells transfected with mouse osteopontin VDRE at >1 uM measured after 24 hrs by luciferase based reporter gene assay; type: cell-based; procedure, shortened: as §2

Activity [1]	SMILES	Activity [3]	also measured
inactive	COC(=O)O[C@@H]1CC[C@@]2(C)[C@H](CC[C@@H]3[C@@H]2CC[C@]2(C)[C@@H]([C@H](C)CCC(=O)O)CC[C@@H]32)C1		
inactive	C[C@H](CCC(=O)O)[C@H]1CC[C@H]2[C@@H]3CC[C@@H]4C[C@H](OC(=O)C(F)(F)F)CC[C@]4(C)[C@H]3CC[C@]12C		Activity [5]: Active
inactive	C[C@H](CCC(=O)O)[C@H]1CC[C@H]2[C@@H]3CC[C@@H]4C[C@H](OC(=O)c5ccccc5)CC[C@]4(C)[C@H]3CC[C@]12C		

The remaining lines, values behind:

SMILES	Activity [1]	Activity [3]	also measured
C[C@H](CCC(=O)O)[C@H]1CC[C@H]2[C@@H]3CC[C@@H]4C[C@H](NS(C)(=O)=O)CC[C@]4(C)[C@H]3CC[C@]12C	Active		
C[C@H](CCC(=O)O)[C@H]1CC[C@H]2[C@@H]3CC[C@@H]4C[C@H](OS(C)(=O)=O)CC[C@]4(C)[C@H]3CC[C@]12C		Active	Activity [2]: Active
CC(=O)O[C@@H]1CC[C@@]2(C)[C@H](CC[C@@H]3[C@@H]2CC[C@]2(C)[C@@H]([C@H](C)CCC(=O)O)CC[C@@H]32)C1		Active	Activity [4]: Active
